Measured values as given in ChEMBL document CHEMBL1142626, “Insecticidal and mutagenic evaluation of two annonaceous acetogenins” (J Nat Prod, 2000).

What was measured:
Spodoptera littoralis = assay: Antifeedant effect against Spodoptera littoralis assessed as feeding reduction at 100 ug/cm2 relative to control; assay type: functional; set-up: scale not given: the % may be the effect or the level left
Summary of the method: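 Choice test on leaf disks using adult L. decemlineata or newly emerged fifth-instar S. littoralis larvae. Five to 10 plates per treatment, three insects each. Uneaten leaf-disk area was measured by scanner. %FR = [1 − (treatment/control consumption)] × 100 per arena. Where FR exceeded 50%, EC50 was taken from linear regression of %FR on log dose.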

Salmonella typhimurium [1] = assay: Mutagenic activity in Salmonella Typhimurium TA100 assessed as number of revertants at 1 ug/plate in absence of Wistar rat S9 liver homogenate; assay type: toxicity, organism-based; conditions: salmonella enterica subsp. enterica serovar typhimurium
Summary of the method: (§1)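 Salmonella/microsome plate test, with or without S9 from livers of male Wistar rats (~200 g). Strain markers and spontaneous revertant counts were routinely verified. Revertants are reported as mean ± standard error of triplicate plates. Strain-specific positive controls were used, with 2-aminoanthracene for all strains when S9 was present.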

Salmonella typhimurium [2] = assay: Mutagenic activity in Salmonella Typhimurium TA102 assessed as number of revertants at 1 ug/plate in presence of Wistar rat S9 liver homogenate; assay type: toxicity, organism-based, Liver S9 fraction; conditions: salmonella enterica subsp. enterica serovar typhimurium; summary of the method: as §1
Salmonella typhimurium [3] = assay: Mutagenic activity in Salmonella Typhimurium TA100 assessed as number of revertants at 0.1 ug/plate in presence of Wistar rat S9 liver homogenate; assay type: toxicity, organism-based, Liver S9 fraction; conditions: salmonella enterica subsp. enterica serovar typhimurium; summary of the method: as §1
Salmonella typhimurium [4] = assay: Mutagenic activity in Salmonella Typhimurium TA98 assessed as number of revertants at 1 ug/plate in presence of Wistar rat S9 liver homogenate; assay type: toxicity, organism-based, Liver S9 fraction; conditions: salmonella enterica subsp. enterica serovar typhimurium; summary of the method: as §1
Salmonella typhimurium [5] = assay: Mutagenic activity in Salmonella Typhimurium TA98 assessed as number of revertants at 50 ug/plate in absence of Wistar rat S9 liver homogenate; assay type: toxicity, organism-based; conditions: salmonella enterica subsp. enterica serovar typhimurium
Summary of the method: (§2)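 Salmonella/microsome plate test (Ames) in strain TA98, with genetic markers and spontaneous revertant counts verified routinely. Run with and without S9 mix, the S9 being liver postmitochondrial supernatant from male Wistar rats of about 200 g. Doses ran from 0.01 to 100 µg/plate. Revertants are the mean of triplicate plates with standard error. Positive controls were 0.5 µg 4-nitroquinoline-N-oxide without S9 and 15 µg 2-aminoanthracene with S9.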

Salmonella typhimurium [6] = assay: Mutagenic activity in Salmonella Typhimurium TA102 assessed as number of revertants at 1 ug/plate in absence of Wistar rat S9 liver homogenate; assay type: toxicity, organism-based; conditions: salmonella enterica subsp. enterica serovar typhimurium; summary of the method: as §1
Salmonella typhimurium [7] = assay: Mutagenic activity in Salmonella Typhimurium TA102 assessed as number of revertants at 50 ug/plate in presence of Wistar rat S9 liver homogenate; assay type: toxicity, organism-based, Liver S9 fraction; conditions: salmonella enterica subsp. enterica serovar typhimurium; summary of the method: as §1
Salmonella typhimurium [8] = assay: Mutagenic activity in Salmonella Typhimurium TA102 assessed as number of revertants at 0.01 ug/plate in absence of Wistar rat S9 liver homogenate; assay type: toxicity, organism-based; conditions: salmonella enterica subsp. enterica serovar typhimurium; summary of the method: as §1
Salmonella typhimurium [9] = assay: Mutagenic activity in Salmonella Typhimurium TA98 assessed as number of revertants at 20 ug/plate in presence of Wistar rat S9 liver homogenate; assay type: toxicity, organism-based, Liver S9 fraction; conditions: salmonella enterica subsp. enterica serovar typhimurium; summary of the method: as §2
Salmonella typhimurium [10] = assay: Mutagenic activity in Salmonella Typhimurium TA100 assessed as number of revertants at 0.01 ug/plate in presence of Wistar rat S9 liver homogenate; assay type: toxicity, organism-based, Liver S9 fraction; conditions: salmonella enterica subsp. enterica serovar typhimurium; summary of the method: as §1
Salmonella typhimurium [11] = assay: Mutagenic activity in Salmonella Typhimurium TA100 assessed as number of revertants at 100 ug/plate in absence of Wistar rat S9 liver homogenate; assay type: toxicity, organism-based; conditions: salmonella enterica subsp. enterica serovar typhimurium; summary of the method: as §1
Salmonella typhimurium [12] = assay: Mutagenic activity in Salmonella Typhimurium TA100 assessed as number of revertants at 10 ug/plate in presence of Wistar rat S9 liver homogenate; assay type: toxicity, organism-based, Liver S9 fraction; conditions: salmonella enterica subsp. enterica serovar typhimurium; summary of the method: as §1
Salmonella typhimurium [13] = assay: Mutagenic activity in Salmonella Typhimurium TA102 assessed as number of revertants at 50 ug/plate in absence of Wistar rat S9 liver homogenate; assay type: toxicity, organism-based; conditions: salmonella enterica subsp. enterica serovar typhimurium; summary of the method: as §1
Salmonella typhimurium [14] = assay: Mutagenic activity in Salmonella Typhimurium TA98 assessed as number of revertants at 0.01 ug/plate in presence of Wistar rat S9 liver homogenate; assay type: toxicity, organism-based, Liver S9 fraction; conditions: salmonella enterica subsp. enterica serovar typhimurium; summary of the method: as §1
Salmonella typhimurium [15] = assay: Mutagenic activity in Salmonella Typhimurium TA100 assessed as number of revertants at 50 ug/plate in presence of Wistar rat S9 liver homogenate; assay type: toxicity, organism-based, Liver S9 fraction; conditions: salmonella enterica subsp. enterica serovar typhimurium; summary of the method: as §1
Salmonella typhimurium [16] = assay: Mutagenic activity in Salmonella Typhimurium TA100 assessed as number of revertants at 50 ug/plate in absence of Wistar rat S9 liver homogenate; assay type: toxicity, organism-based; conditions: salmonella enterica subsp. enterica serovar typhimurium; summary of the method: as §1
Salmonella typhimurium [17] = assay: Mutagenic activity in Salmonella Typhimurium TA102 assessed as number of revertants at 0.1 ug/plate in absence of Wistar rat S9 liver homogenate; assay type: toxicity, organism-based; conditions: salmonella enterica subsp. enterica serovar typhimurium; summary of the method: as §1
Salmonella typhimurium [18] = assay: Mutagenic activity in Salmonella Typhimurium TA98 assessed as number of revertants at 0.1 ug/plate in absence of Wistar rat S9 liver homogenate; assay type: toxicity, organism-based; conditions: salmonella enterica subsp. enterica serovar typhimurium; summary of the method: as §1
Salmonella typhimurium [19] = assay: Mutagenic activity in Salmonella Typhimurium TA98 assessed as number of revertants at 10 ug/plate in presence of Wistar rat S9 liver homogenate; assay type: toxicity, organism-based, Liver S9 fraction; conditions: salmonella enterica subsp. enterica serovar typhimurium; summary of the method: as §1
Salmonella typhimurium [20] = assay: Mutagenic activity in Salmonella Typhimurium TA98 assessed as number of revertants at 1 ug/plate in absence of Wistar rat S9 liver homogenate; assay type: toxicity, organism-based; conditions: salmonella enterica subsp. enterica serovar typhimurium; summary of the method: as §1
Myzus persicae = assay: Insecticidal activity against Myzus persicae assessed as increase in mortality at 100 ug/cm2 observed daily for 4 days; assay type: functional, organism-based
Summary of the method: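 No-choice test: 20 boxes, each with five same-age apterous adult M. persicae (100 insects). Nymphs produced in the first 48 h were separated from adults and kept in similarly treated boxes. Both were observed daily for 4 days for mortality. Analysed by contingency tables and LSD test.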

Salmonella typhimurium [21] = assay: Mutagenic activity in Salmonella Typhimurium TA102 assessed as number of revertants at 10 ug/plate in absence of Wistar rat S9 liver homogenate; assay type: toxicity, organism-based; conditions: salmonella enterica subsp. enterica serovar typhimurium; summary of the method: as §1
Salmonella typhimurium [22] = assay: Mutagenic activity in Salmonella Typhimurium TA100 assessed as number of revertants at 0.01 ug/plate in absence of Wistar rat S9 liver homogenate; assay type: toxicity, organism-based; conditions: salmonella enterica subsp. enterica serovar typhimurium; summary of the method: as §1
Salmonella typhimurium [23] = assay: Mutagenic activity in Salmonella Typhimurium TA102 assessed as number of revertants at 10 ug/plate in presence of Wistar rat S9 liver homogenate; assay type: toxicity, organism-based, Liver S9 fraction; conditions: salmonella enterica subsp. enterica serovar typhimurium; summary of the method: as §1

Structure (SMILES): CCCCCC[C@H](O)CCC[C@H](O)[C@H]1CC[C@H]([C@H]2CC[C@H]([C@H](O)CCCCCCCCCCCCC3=C[C@H](C)OC3=O)O2)O1 [SQUAMOCIN]
- Activity (Spodoptera littoralis): <40%
- Activity (Salmonella typhimurium [1]): 114
- Activity (Salmonella typhimurium [2]): 422
- Activity (Salmonella typhimurium [3]): 137
- Activity (Salmonella typhimurium [4]): 39
- Activity (Salmonella typhimurium [5]): 10
- Activity (Salmonella typhimurium [6]): 182
- Activity (Salmonella typhimurium [7]): 99
- Activity (Salmonella typhimurium [8]): 259
- Activity (Salmonella typhimurium [9]): 43
- Activity (Salmonella typhimurium [10]): 147
- Activity (Salmonella typhimurium [11]): 21
- Activity (Salmonella typhimurium [12]): 142
- Activity (Salmonella typhimurium [13]): 93
- Activity (Salmonella typhimurium [14]): 36
- Activity (Salmonella typhimurium [15]): 118
- Activity (Salmonella typhimurium [16]): 39
- Activity (Salmonella typhimurium [17]): 243
- Activity (Salmonella typhimurium [18]): 25
- Activity (Salmonella typhimurium [19]): 41
- Activity (Salmonella typhimurium [20]): 26
- Activity (Myzus persicae): Non-toxic
- Activity (Salmonella typhimurium [21]): 108
- Activity (Salmonella typhimurium [22]): 154
- Activity (Salmonella typhimurium [23]): 419
